From ChEMBL document CHEMBL4270630

What was measured:
Influenza A virus [1] = test: Antiviral activity against Influenza A virus A/PR/8/34(H1N1) infected in MDCK cells assessed as reduction in virus-induced cytopathic effect after 3 days by microscopic method; type: functional, organism-based, A/Puerto Rico/8/1934(H1N1); conditions: Influenza A virus, A/Puerto Rico/8/1934(H1N1), MDCK, 72 h
Method in brief: (§1)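 Semi-confluent MDCK cells were infected at an MOI of 0.0004 PFU/cell in Ultra-MDCK infection medium with 2 μg/mL TPCK-trypsin, together with compounds. After 3 days at 35 °C, CPE was scored by microscopy and confirmed by MTS formazan viability. EC50 is the concentration giving 50% inhibition of virus-induced CPE. Values are means of two to five independent tests.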

Influenza A virus [2] = test: Antiviral activity against Influenza A virus A/PR/8/34(H1N1) infected in MDCK cells after 3 days by MTS assay; type: functional, organism-based, A/Puerto Rico/8/1934(H1N1); conditions: Influenza A virus, A/Puerto Rico/8/1934(H1N1), MDCK, 72 h; method in brief: as §1
Influenza A virus [3] = test: Antiviral activity against Influenza A virus A/Virginia/ATCC3/2009(H1N1pdm) infected in MDCK cells assessed as reduction in virus-induced cytopathic effect after 3 days by microscopic method; type: functional, organism-based, Influenza A virus (A/Virginia/03/2009(H1N1)); conditions: 72 h; method in brief: as §1
Influenza A virus [4] = test: Antiviral activity against Influenza A virus A/Virginia/ATCC3/2009(H1N1pdm) infected in MDCK cells after 3 days by MTS assay; type: functional, organism-based, Influenza A virus (A/Virginia/03/2009(H1N1)); conditions: 72 h; method in brief: as §1
H3N2 subtype [5] = test: Antiviral activity against Influenza A virus A/HK/7/87(H3N2) infected in MDCK cells assessed as reduction in virus-induced cytopathic effect after 3 days by microscopic method; type: functional, organism-based; conditions: A/Hong Kong/7/1987(H3N2), 72 h; method in brief: as §1
H3N2 subtype [6] = test: Antiviral activity against Influenza A virus A/HK/7/87(H3N2) infected in MDCK cells after 3 days by MTS assay; type: functional, organism-based; conditions: A/Hong Kong/7/1987(H3N2), 72 h; method in brief: as §1
Influenza B virus [7] = test: Antiviral activity against Influenza B virus B/Ned/537/05 infected in MDCK cells assessed as reduction in virus-induced cytopathic effect after 3 days by microscopic method; type: functional, organism-based; conditions: B/Ned/537/05, MDCK, 72 h
Method in brief: (§2)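 Semi-confluent MDCK cells were infected at an MOI of 0.0004 PFU/cell in Ultra-MDCK infection medium with 2 μg/mL TPCK-trypsin, together with compounds. After 3 days at 35 °C, CPE was scored by microscopy and confirmed by MTS formazan viability. Values are means of two to five independent tests.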

Influenza B virus [8] = test: Antiviral activity against Influenza B virus B/Ned/537/05 infected in MDCK cells after 3 days by MTS assay; type: functional, organism-based; conditions: B/Ned/537/05, MDCK, 72 h; method in brief: as §2
MDCK = test: Cytotoxicity against MDCK cells assessed as reduction in cell viability after 3 days by MTS assay; type: cell-based, Canis lupus familiaris; conditions: dog, mdck, 72 h
[9] = Cytotoxicity against MDCK cells assessed as alteration in cell morphology after 3 days by microscopic method; type: cell-based, Canis lupus familiaris; conditions: dog
Method in brief: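 Mock-infected MDCK cells were treated with compounds in parallel with the antiviral assay, 3 days at 35 °C. MCC is the concentration causing minimal change in cell morphology by microscopy. CC50 is the 50% cytotoxic concentration by MTS formazan viability assay.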

Human coronavirus 229E [10] = test: Antiviral activity against Human coronavirus 229E infected in HEL299 cells assessed as reduction in virus induced cytopathic effect after 5 days by microscopic method; type: functional, organism-based; conditions: HEL 299, 120 h
Method in brief: (§3)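 Confluent HEL 299 cells in medium with 2% FCS were exposed to HCoV-229E (100 CCID50/well) together with compounds and held for 5 days at 35 °C. EC50 (CPE reduction) and MCC (minimal morphology change) were determined by microscopy. SI is MCC/EC50.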

[11] = Cytotoxicity against HEL299 cells assessed as changes in cell morphology after 5 days by microscopic method; type: cell-based, HEL 299; conditions: human; method in brief: as §3
Human coronavirus 229E [12] = test: Antiviral activity against Human coronavirus 229E infected in human A549 cells assessed as reduction in virus RNA level after 3 days by qRT-PCR method; type: functional; conditions: A549, 72 h
Method in brief: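 Confluent A549 cells were infected with HCoV-229E in 2% FCS medium with compounds present. The inoculum was removed at 1 h and compounds were kept on at 35 °C. Supernatants were harvested at day 3, lysed at 75 °C for 10 min, and viral genome copies counted by one-step qRT-PCR.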

[13] = Cytotoxicity against human A549 cells assessed as changes in cell morphology after 3 days by microscopic method; type: cell-based
Method in brief: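 Mock-infected A549 cells were incubated with compounds for 3 days. MCC is the concentration causing minimal change in cell morphology by microscopy.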

[14] = Selectivity index, ratio of MCC for HEL299 cells to EC50 for Human coronavirus 229E infected in HEL299 cells; type: toxicity, cell-based; conditions: read-out: Selectivity Index; method in brief: as §3
[15] = Selectivity index, ratio of MCC for MDCK cells to EC50 for Influenza A virus A/PR/8/34(H1N1) infected in MDCK cells assessed as reduction in virus-induced cytopathic effect by microscopic method; type: toxicity, cell-based; conditions: dog, read-out: Selectivity Index
Method in brief: (§4)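 Selectivity index is MCC divided by EC50. MCC comes from microscopy of mock-infected MDCK cells. EC50 comes from microscopic scoring of virus-induced CPE in MDCK cells infected at an MOI of 0.0004 PFU/cell with TPCK-trypsin. Both readings were taken after 3 days at 35 °C.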

[16] = Selectivity index, ratio of MCC for MDCK cells to EC50 for Influenza A virus A/Virginia/ATCC3/2009(H1N1pdm) infected in MDCK cells assessed as reduction in virus-induced cytopathic effect by microscopic method; type: toxicity, cell-based; conditions: dog, read-out: Selectivity Index; method in brief: as §4
[17] = Selectivity index, ratio of MCC for MDCK cells to EC50 for Influenza A virus A/HK/7/87(H3N2) infected in MDCK cells assessed as reduction in virus-induced cytopathic effect by microscopic method; type: toxicity, cell-based; conditions: dog, read-out: Selectivity Index; method in brief: as §4
[18] = Selectivity index, ratio of MCC for MDCK cells to EC50 for Influenza B virus B/Ned/537/05 infected in MDCK cells assessed as reduction in virus-induced cytopathic effect by microscopic method; type: toxicity, cell-based; conditions: dog, read-out: Selectivity Index; method in brief: as §4
[19] = Selectivity index, ratio of MCC for MDCK cells to EC50 for Influenza B virus B/HK/05/72 infected in MDCK cells assessed as reduction in virus-induced cytopathic effect by microscopic method; type: toxicity, cell-based; conditions: dog, read-out: Selectivity Index; method in brief: as §4

Row | SMILES | EC50 (Influenza A virus [1]) | EC50 (Influenza A virus [2]) | EC50 (Influenza A virus [3]) | EC50 (Influenza A virus [4]) | EC50 (H3N2 subtype [5]) | EC50 (H3N2 subtype [6]) | EC50 (Influenza B virus [7]) | EC50 (Influenza B virus [8]) | CC50 (MDCK) | MCC at 72 h [9] | EC50 (Human coronavirus 229E [10]) | MCC at 120 h [11] | EC90 (Human coronavirus 229E [12]) | EC99 (Human coronavirus 229E [12]) | MCC at 72 h [13] | selectivity ratio [14] | selectivity ratio [15] | selectivity ratio [16] | selectivity ratio [17] | selectivity ratio [18] | further results
1 | CC(=O)N[C@H]1[C@H](O[C@@H]2c3ccc(c(Cl)c3)Oc3cc4cc(c3O)Oc3ccc(cc3Cl)C[C@H]3NC(=O)[C@H](NS(=O)(=O)c5ccc(C)cc5)c5ccc(O)c(c5)Oc5cc(O)cc(c5)[C@H](NC3=O)C(=O)N[C@H]4C(O)N[C@H]3C(=O)N[C@H]2C(=O)N[C@@H](C(=O)O)c2cc(O)cc(O)c2-c2cc3ccc2O)O[C@H](CO)[C@@H](O)[C@@H]1O (stereo not given in full) | 9 µM | 11 µM | 30 µM | 32 µM | 41 µM | 19 µM | 11 µM | 12 µM | > 100 µM | 100 µM | 5.2 µM | ≥ 100 µM | 4.9 µM | 10 µM | > 50 µM | 19 | – | – | – | – | –
2 | CCCCCCCCCCCCS(=O)(=O)N[C@H]1C(=O)N[C@@H]2Cc3ccc(c(Cl)c3)Oc3cc4cc(c3O)Oc3ccc(cc3Cl)[C@@H](O[C@@H]3O[C@H](CO)[C@@H](O)[C@H](O)[C@H]3NC(C)=O)[C@H]3NC(=O)[C@H](NC(O)[C@@H]4NC(=O)[C@@H](NC2=O)c2cc(O)cc(c2)Oc2cc1ccc2O)c1ccc(O)c(c1)-c1c(O)cc(O)cc1[C@H](C(=O)O)NC3=O (stereo not given in full) | 0.4 µM | 0.8 µM | > 100 µM | 1.6 µM | < 0.8 µM | < 0.8 µM | < 0.8 µM | < 0.8 µM | 4.5 µM | 4 µM | 1.8 µM | 20 µM | 2.8 µM | 4.7 µM | 50 µM | 13 | – | – | – | – | –
3 | CC(=O)N[C@H]1[C@H](O[C@@H]2c3ccc(c(Cl)c3)Oc3cc4cc(c3O)Oc3ccc(cc3Cl)C[C@H]3NC(=O)[C@H](N5C(=O)C(SC[C@H]6O[C@@H]7OC(C)(C)O[C@@H]7[C@H]7OC(C)(C)O[C@H]76)=C(SC[C@H]6O[C@@H]7OC(C)(C)O[C@@H]7[C@H]7OC(C)(C)O[C@H]76)C5=O)c5ccc(O)c(c5)Oc5cc(O)cc(c5)[C@H](NC3=O)C(=O)N[C@H]4C(O)N[C@H]3C(=O)N[C@H]2C(=O)N[C@@H](C(=O)O)c2cc(O)cc(O)c2-c2cc3ccc2O)O[C@H](CO)[C@@H](O)[C@@H]1O (stereo not given in full) | > 100 µM | 9.1 µM | 2.1 µM | 2.2 µM | 2.3 µM | 1.7 µM | > 100 µM | 4.2 µM | 26 µM | 20 µM | – | – | – | – | – | – | 5 | 5 | 5 | 5 | selectivity ratio [19]: 5
4 | CCCCSC1=C(SCCCC)C(=O)N(CCOCCOCCOCCOCc2cn(C3C(=O)N[C@@H]4Cc5ccc(c(Cl)c5)Oc5cc6cc(c5O)Oc5ccc(cc5Cl)[C@@H](O[C@@H]5O[C@H](CO)[C@@H](O)[C@H](O)[C@H]5NC(C)=O)[C@H]5NC(=O)[C@H](NC(O)[C@@H]6NC(=O)[C@@H](NC4=O)c4cc(O)cc(c4)Oc4cc3ccc4O)c3ccc(O)c(c3)-c3c(O)cc(O)cc3[C@H](C(=O)O)NC5=O)nn2)C1=O (stereo not given in full) | 4.8 µM | 5.8 µM | 9.5 µM | 8.6 µM | 5.3 µM | 6 µM | 5.5 µM | 4.9 µM | > 100 µM | 100 µM | 8.9 µM | ≥ 100 µM | 8.6 µM | 29 µM | > 50 µM | – | 16 | 16 | 16 | 16 | selectivity ratio [19]: 16
5 | CCCCCCS(=O)(=O)N[C@H]1C(=O)N[C@@H]2Cc3ccc(c(Cl)c3)Oc3cc4cc(c3O)Oc3ccc(cc3Cl)[C@@H](O[C@@H]3O[C@H](CO)[C@@H](O)[C@H](O)[C@H]3NC(C)=O)[C@H]3NC(=O)[C@H](NC(O)[C@@H]4NC(=O)[C@@H](NC2=O)c2cc(O)cc(c2)Oc2cc1ccc2O)c1ccc(O)c(c1)-c1c(O)cc(O)cc1[C@H](C(=O)O)NC3=O (stereo not given in full) | 8.6 µM | 9.6 µM | 8.9 µM | 9.1 µM | 8.3 µM | 8.9 µM | 8.9 µM | 10.3 µM | 54 µM | 100 µM | 1.5 µM | 20 µM | – | – | – | 11 | – | – | – | – | –
